In ChEMBL document CHEMBL1138032, “New 2',6'-dimethyl-L-tyrosine (Dmt) opioid peptidomimetics based on the Aba-Gly scaffold. Development of unique mu-opioid receptor ligands” (J Med Chem, 2006):
Square brackets hold non-standard residues; d marks the D form. Peptide text beside a SMILES is read from it. * marks the point of attachment. Dmt = Cc1cc(O)cc(C)c1C[C@H](N)C(=O)O; Tic = O=C(O)[C@@H]1Cc2ccccc2CN1; NHBn = c1ccc(CN*)cc1; NHPh = c1ccc(N*)cc1

How the values were obtained:
Mu-type opioid receptor = Mu-type opioid receptor (Cavia porcellus, UniProt P97266); experiment: Agonist activity at mu opioid receptor by guinea pig ileum assay; assay type: functional, tissue-based
Summary of the method: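 Myenteric plexus–longitudinal muscle from male guinea pig ileum was field-stimulated with supramaximal bipolar rectangular pulses. Agonism was read as inhibition of the electrically evoked twitch, referenced to dermorphin. IC50 came from dose-response curves over at least six experiments on fresh tissue.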

[1] = target: Opioid receptors; mu & delta (Homo sapiens) (UniProt P41143+P35372); experiment: Selectivity for delta opioid receptor over mu opioid receptor; assay type: protein assay
Summary of the method: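 Non-specific binding was set with 2 μM unlabeled peptide. Five to eight peptide doses were run in duplicate, with independent repeats on different preparations. Samples were filtered on 0.1% polyethylenimine-soaked glass fiber filters and washed thrice with ice-cold buffered BSA. Ki was derived by Cheng–Prusoff.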

[2] = target: Delta-type opioid receptor (Mus musculus, UniProt P32300); experiment: (§1) Agonist activity at delta opioid receptor by mouse vas deferens assay; assay type: functional, tissue-based
Summary of the method: (§2)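 Isolated mouse vas deferens was field-stimulated with supramaximal bipolar rectangular pulses. Agonism was read as inhibition of the electrically evoked twitch, referenced to deltorphin C. IC50 came from dose-response curves over at least six experiments on fresh tissue.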

[3] = target: Delta-type opioid receptor (Mus musculus) (UniProt P32300); experiment: as §1; assay type: functional, tissue-based; summary of the method: as §2
[4] = target: Delta-type opioid receptor (Mus musculus) (UniProt P32300); experiment: Activity at delta opioid receptor by mouse vas deferens assay; assay type: functional, tissue-based; conditions: filed as partial agonist; summary of the method: as §2

Sequence of Mu-type opioid receptor (P97266 whole entry): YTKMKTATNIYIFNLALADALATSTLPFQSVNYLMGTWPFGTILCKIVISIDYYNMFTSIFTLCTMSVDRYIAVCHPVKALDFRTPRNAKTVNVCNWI
Sequence of Delta-type opioid receptor (P32300 whole entry): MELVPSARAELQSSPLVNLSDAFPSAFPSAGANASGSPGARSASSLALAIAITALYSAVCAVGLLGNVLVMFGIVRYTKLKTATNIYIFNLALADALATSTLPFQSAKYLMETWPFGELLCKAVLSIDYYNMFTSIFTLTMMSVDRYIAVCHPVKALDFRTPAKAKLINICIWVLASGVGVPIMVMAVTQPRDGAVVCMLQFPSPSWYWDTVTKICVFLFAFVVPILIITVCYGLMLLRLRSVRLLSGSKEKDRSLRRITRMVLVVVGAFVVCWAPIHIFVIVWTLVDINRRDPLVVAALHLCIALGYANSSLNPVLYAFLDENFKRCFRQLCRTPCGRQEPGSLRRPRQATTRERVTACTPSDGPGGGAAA
Sequence of Delta-type opioid receptor (Mus musculus) (P32300 whole entry): as above
Sequence of Opioid receptors; mu & delta (Homo sapiens) (P35372 whole entry, looked up): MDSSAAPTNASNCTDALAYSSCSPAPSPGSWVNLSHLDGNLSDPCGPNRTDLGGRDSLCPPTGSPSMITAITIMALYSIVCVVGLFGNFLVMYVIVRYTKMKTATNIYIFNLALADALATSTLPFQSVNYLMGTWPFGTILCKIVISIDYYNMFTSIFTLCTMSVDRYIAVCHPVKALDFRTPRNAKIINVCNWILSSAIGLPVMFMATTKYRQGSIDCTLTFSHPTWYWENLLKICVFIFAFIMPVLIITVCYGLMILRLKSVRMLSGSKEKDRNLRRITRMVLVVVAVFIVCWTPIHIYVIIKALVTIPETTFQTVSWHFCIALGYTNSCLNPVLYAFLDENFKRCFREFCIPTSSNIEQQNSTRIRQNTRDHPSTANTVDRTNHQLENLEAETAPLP
Sequence of Opioid receptors; mu & delta (Homo sapiens) (P41143 whole entry, looked up): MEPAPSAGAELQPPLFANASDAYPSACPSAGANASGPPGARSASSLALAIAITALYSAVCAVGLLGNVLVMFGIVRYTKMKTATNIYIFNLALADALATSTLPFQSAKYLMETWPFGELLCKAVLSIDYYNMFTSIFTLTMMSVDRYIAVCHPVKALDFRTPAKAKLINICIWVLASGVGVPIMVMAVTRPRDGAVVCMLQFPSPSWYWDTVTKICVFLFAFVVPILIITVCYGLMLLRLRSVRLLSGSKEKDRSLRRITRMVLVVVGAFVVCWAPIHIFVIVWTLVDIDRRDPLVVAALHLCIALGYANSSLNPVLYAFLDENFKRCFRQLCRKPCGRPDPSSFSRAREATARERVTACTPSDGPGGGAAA

Compound | IC50 (Mu-type opioid receptor) | Selectivity ratio [1] | IC50 [2] | %max [3] | Activity [4]
Cc1cc(O)cc(C)c1C[C@H](N)C(=O)N1Cc2ccccc2C[C@H]1C(=O)NCC(=O)NCc1ccccc1 (H-[Dmt]-[Tic]-Gly-NHBn) | 2.69 nM | 5.3 |  |  | 
Cc1cc(O)cc(C)c1C[C@H](N)C(=O)N[C@H]1Cc2ccccc2CN(CC(=O)NCc2ccccc2)C1=O | 51 nM |  | 830 nM |  | 
Cc1cc(O)cc(C)c1C[C@H](N)C(=O)N1Cc2ccccc2C[C@H]1C(=O)NCC(=O)Nc1ccccc1 (H-[Dmt]-[Tic]-Gly-NHPh) | 2.57 nM | 3.6 | 3.02 nM |  | 
Cc1cc(O)cc(C)c1C[C@H](N)C(=O)N[C@H]1Cc2ccccc2CN(CC(=O)Nc2ccccc2)C1=O | 95 nM |  | 650 nM | 40% | Partial agonist
Cc1cc(O)cc(C)c1C[C@H](N)C(=O)N[C@H]1Cc2ccccc2CN(Cc2nc3ccccc3[nH]2)C1=O | 231 nM |  | 2700 nM | 40% | Partial agonist
